Data as given in ChEMBL document CHEMBL3758141, “Cytotoxic C20 Diterpenoid Alkaloids from the Australian Endemic Rainforest Plant Anopterus macleayanus” (J Nat Prod, 2015).

Tests used:
[1] = tested on: LNCaP; test: Cytotoxicity against human LNCAP cells after 72 hrs by AlamarBlue end point assay; assay type: functional, cell-based
In short: (§1)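 Cells in phenol-red-free RPMI-1640 at 37 °C, 5% CO2, with 5% FBS (DuCaP 10% FBS). Seeded per well for 24 h: LNCaP 4000, C4-2B 3000, DuCaP 15 000, BPH-1 3000, WPMY-1 2000. Compounds in DMSO were diluted in medium (final DMSO 0.3%). After 72 h, metabolic activity was read by AlamarBlue. Controls were a DMSO equivalent and vinblastine 25 nM.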

[2] = Cytotoxicity against human WPMY-1 cells after 72 hrs by AlamarBlue end point assay; assay type: cell-based; settings: WPMY-1, 72 h; in short: as §1
[3] = Cytotoxicity against human BPH1 cells after 72 hrs by AlamarBlue end point assay; assay type: cell-based; settings: BPH-1, 72 h; in short: as §1
[4] = Cytotoxicity against human C4-2B cells after 72 hrs by AlamarBlue end point assay; assay type: functional, cell-based; settings: LNCaP C4-2B; in short: as §1
[5] = Cytotoxicity against human DuCaP cells after 72 hrs by AlamarBlue end point assay; assay type: functional, cell-based; in short: as §1
[6] = tested on: LNCaP; test: Selectivity index, ratio of IC50 for human WPMY-1 cells to IC50 for human LNCAP cells; assay type: functional
[7] = tested on: LNCaP; test: Selectivity index, ratio of IC50 for human BPH1 cells to IC50 for human LNCAP cells; assay type: functional
[8] = tested on: LNCaP; test: Cytotoxicity against human LNCAP cells assessed as decrease in cell confluence measured every 2 hrs for 72 hrs by real-time live-cell imaging analysis relative to DMSO control; assay type: functional, cell-based
In short: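 LNCaP cells in phenol-red-free RPMI-1640 with 5% FBS were seeded at 4000 per well for 24 h. They were then treated with compounds diluted from DMSO (final DMSO 0.3%). The IncuCyte live-cell imager took images every 2 h for 72 h, and growth was tracked as increasing confluence. Controls were a DMSO equivalent and vinblastine 25 nM.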

Row | Compound | IC50 [1] | IC50 [2] | IC50 [3] | IC50 [4] | IC50 [5] | Ratio IC50 [6] | Ratio IC50 [7] | Activity [8]
1 | C=C1C[C@]23C[C@H](O)[C@]4(O)[C@@]5(C)C[C@H](O)C[C@]46C([C@H]2[C@H]1[C@@H](OC(=O)/C(C)=C/C)[C@@H](OC(=O)/C(C)=C/C)[C@H]36)N(C)C5 (stereo partly drawn) | 27.2 nM | 48.2 nM | 29.6 nM | 45 nM | 86.9 nM |  |  | 
2 | CC[C@]1(O)C[C@@H]2CN(CCc3c([nH]c4ccccc34)[C@@](C(=O)OC)(c3cc4c(cc3OC)N(C)[C@H]3[C@@](O)(C(=O)OC)[C@H](OC(C)=O)[C@]5(CC)C=CCN6CC[C@]43[C@@H]65)C2)C1 [VINBLASTINE] | 3.2 nM | 4.2 nM | 3.8 nM | 2.4 nM | 3.7 nM |  |  | 
3 | C=C1C[C@@]23[C@H]4[C@H](OC(=O)c5ccccc5)[C@H](OC(=O)/C(C)=C/C)[C@@H]1[C@@H]2C1N(C)C[C@]2(C)C[C@H](O)C[C@@]14[C@]2(O)[C@@H](O)[C@@H]3O (stereo partly drawn) | 6.7 nM | 4.9 nM | 9.2 nM | 5.2 nM | 4.1 nM |  |  | 
4 | C=C1C[C@]23C[C@H](OC(C)=O)[C@]4(O)[C@@]5(C)C[C@H](O)C[C@]46C([C@H]2[C@H]1[C@@H](OC(=O)/C(C)=C/C)[C@@H](OC(=O)/C(C)=C/CO)[C@H]36)N(C)C5 (stereo partly drawn) | 10.9 nM | 9.6 nM | 11.4 nM | 7 nM | 9.9 nM |  |  | 
5 | C=C1C[C@@]23[C@H]4[C@H](OC(=O)/C(C)=C/C)[C@H](OC(=O)/C(C)=C/C)[C@@H]1[C@@H]2C1N(C)C[C@]2(C)C[C@H](O)C[C@@]14[C@]2(O)[C@@H](O)[C@@H]3O (stereo partly drawn) | 50.8 nM | 86 nM | 64.3 nM | 93.8 nM | 55.7 nM |  |  | 
6 | C=C1C[C@]23C[C@H](O)[C@]4(O)[C@@]5(C)C[C@H](O)C[C@]46C([C@H]2[C@H]1[C@@H](OC(=O)/C(C)=C/C)[C@@H](OC(=O)/C(C)=C/CO)[C@H]36)N(C)C5 (stereo partly drawn) | 379 nM | 328 nM | 177 nM | 340 nM | 355 nM |  |  | 
7 | C=C1C[C@]23C[C@H](OC(C)=O)[C@]4(O)[C@@]5(C)C[C@H](O)C[C@]46C([C@H]2[C@H]1[C@@H](OC(=O)/C(C)=C/C)[C@@H](OC(=O)/C(C)=C/C)[C@H]36)N(C)C5.O=C(O)C(F)(F)F (stereo partly drawn) | 3.1 nM | 6.6 nM | 11.5 nM | 6.2 nM | 8.7 nM | 2.1 | 3.7 | Dose-dependent effect
8 | C=C1C[C@]23C[C@H](O)[C@]4(O)[C@@]5(C)C[C@H](O)C[C@]46C([C@H]2[C@H]1[C@@H](OC(=O)/C(C)=C/C)[C@@H](OC(=O)c1ccccc1)[C@H]36)N(C)C5 (stereo partly drawn) | 190 nM | 140 nM | 236 nM | 205 nM | 154 nM |  |  | 
9 | C=C1C[C@@]23[C@H]4[C@H](OC(=O)/C(C)=C/CO)[C@H](OC(=O)/C(C)=C/C)[C@@H]1[C@@H]2C1N(C)C[C@]2(C)C[C@H](O)C[C@@]14[C@]2(O)[C@@H](O)[C@@H]3O (stereo partly drawn) | 72.6 nM | 155 nM | 134 nM | 135 nM | 70.7 nM |  |  | 
